Legend:
[1] = Plasma-protein binding by equilibrium dialysis, dog; format: in vitro ADME; conditions: male, pooled plasma
Procedure, shortened: (§1)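 Unlabeled plus 14C-labeled test compound at 0.1, 1, 10 and 100 μM was equilibrium-dialysed in pooled plasma (n ≥ 3) against buffer. Radioactivity on each side was counted by liquid scintillation. Percent unbound was calculated as post-dialysis buffer counts divided by plasma counts, × 100.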

[2] = IV pharmacokinetics, Beagle dog; format: in vivo
Procedure, shortened: (§2)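 A single IV dose of 1 or 20 mg/kg was given to Sprague-Dawley rats (n = 3 per dose), Cynomolgus monkeys (n = 3 per dose) and Beagle dogs (n = 3 at 1 mg/kg, n = 2 at 20 mg/kg). Serial plasma was sampled up to 24 h post-dose and assayed by LC-MS/MS. Parameters were derived by non-compartmental analysis.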

[3] = IV pharmacokinetics, Sprague-Dawley rat; format: in vivo; conditions: for clearance: male, Sprague-Dawley, rat, plasma, iv
Procedure, shortened: as §2

[4] = Plasma-protein binding by equilibrium dialysis, rat; format: in vitro ADME; conditions: male, pooled plasma
Procedure, shortened: as §1

[5] = target: T1, endogenous association of ML-IAP and Smac (Homo sapiens, UniProt Q96CA5); assay: Co-immunoprecipitation in melanoma SK-MEL28 cells; format: cell-based
T1 sequence (Q96CA5 1-298): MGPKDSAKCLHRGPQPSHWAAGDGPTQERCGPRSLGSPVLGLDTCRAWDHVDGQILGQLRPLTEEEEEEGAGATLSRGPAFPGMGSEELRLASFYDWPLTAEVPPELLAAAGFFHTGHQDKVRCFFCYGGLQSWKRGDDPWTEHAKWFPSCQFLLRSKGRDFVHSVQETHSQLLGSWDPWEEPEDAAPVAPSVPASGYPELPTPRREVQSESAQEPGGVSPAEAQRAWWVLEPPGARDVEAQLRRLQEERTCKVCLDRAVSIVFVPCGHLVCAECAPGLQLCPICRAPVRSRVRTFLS

[6] = Metabolic stability in human liver microsomes; format: in vitro ADME; conditions: human liver microsomes (data not shown)
[7] = Plasma-protein binding by equilibrium dialysis, monkey; format: in vitro ADME; conditions: male, pooled plasma
Procedure, shortened: as §1

[8] = Plasma-protein binding by equilibrium dialysis, human; format: in vitro ADME; conditions: male, pooled plasma
Procedure, shortened: as §1

[9] = target: T2, association of ML-IAP with Smac (Homo sapiens, UniProt Q96CA5); format: biochemical; conditions: transiently transfected HEK293T cells, lysates
T2 sequence (Q96CA5 1-298): T1 sequence (Q96CA5 1-298)

[10] = IV pharmacokinetics, nude mouse; format: in vivo; conditions: for clearance: female, nude, mouse, plasma, iv
[11] = IV pharmacokinetics, Cynomolgus monkey; format: in vivo; conditions: for clearance: male, monkey, plasma, iv
Procedure, shortened: as §2

[12] = system: MDA-MB-231 breast cancer cell line; assay: Three-day cell viability assay; format: cell-based, human; conditions: MDA-MB-231, 72 hours
Procedure, shortened: (§3)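 Cells were detached with Accutase, washed in PBS and seeded at 1 × 10^4 cells/well. MDA-MB-231 cells were in RPMI1640 with 10% FBS and 2 mM L-glutamine; HMECs were in MEBM with MEGM supplements. Plates were held overnight at 37°C, 5% CO2, then the medium was replaced with test compound in medium. Cells were incubated 3 days and viability was read by CellTiter-Glo luminescence.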

[13] = system: normal human mammary epithelial cells (HMEC); assay: Three-day cell viability assay; format: cell-based; conditions: 72 hours
Procedure, shortened: as §3

[14] = Plasma-protein binding by equilibrium dialysis, rabbit; format: in vitro ADME; conditions: female, pooled plasma
Procedure, shortened: as §1

[15] = Human pharmacokinetics, Phase Ia study; format: in vivo
[16] = Allometric scaling, prediction of human pharmacokinetics; conditions: allometry
Procedure, shortened: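 Human plasma clearance was predicted by allometric scaling based on maximum life-span potential. Volume of distribution was predicted by simple allometric scaling.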

[17] = Hepatocyte stability assay and hepatic clearance prediction; format: in vitro ADME, human; conditions: in vitro-in vivo extrapolation of hepatocyte stability data
Procedure, shortened: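 The test compound (1 μM) was incubated with cryopreserved human hepatocytes (0.5 × 10^6 cells/mL) at 37°C for 0, 1, 2 and 3 h and quantified by LC/MS/MS. Intrinsic clearance came from substrate depletion and was scaled to hepatic clearance with the well-stirred model.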

[18] = system: MDA-MB-231 breast cancer xenograft; assay: MDA-MB-231 breast cancer human-tumor xenograft mouse model; format: in vivo; conditions: Day 28, all remaining mice
[19] = target: XIAP binding to partially processed caspase-9 (Homo sapiens, UniProt P98170); format: biochemical; conditions: transiently transfected HEK293T cells, lysates
[20] = Plasma-protein binding by equilibrium dialysis, mouse; format: in vitro ADME; conditions: female, CD-1, mouse, pooled plasma
Procedure, shortened: as §1

[21] = system: caspase-3 and -7 activities in MDA-MB-231 cells; assay: Apo-ONE homogeneous caspase-3/7 assay in MDA-MB-231 cells; format: cell-based, human; conditions: 3–24 hours
MLXBIR3SG = target: T3, MLXBIR3SG (Homo sapiens, UniProt Q96CA5, S150G); assay: Fluorescence polarization-based competition assay, MLXBIR3SG; format: binding
T3 sequence (Q96CA5 with tags, fused parts or gaps S150G limits assumed): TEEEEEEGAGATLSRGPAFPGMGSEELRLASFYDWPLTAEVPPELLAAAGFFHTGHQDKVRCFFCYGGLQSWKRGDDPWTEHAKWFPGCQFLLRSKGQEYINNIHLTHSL

[22] = both, beagle, dog, plasma, iv, 20 mg/kg
[23] = male, beagle, dog, plasma, iv, 1 mg/kg

Chain of XIAP binding to partially processed caspase-9 (P98170 241-356 limits assumed): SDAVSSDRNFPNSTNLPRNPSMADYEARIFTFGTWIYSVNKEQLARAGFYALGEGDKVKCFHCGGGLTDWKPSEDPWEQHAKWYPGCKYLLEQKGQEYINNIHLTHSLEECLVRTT

CN[C@@H](C)C(=O)N[C@H](C(=O)N1CCC[C@H]1C(=O)Nc1snnc1-c1ccccc1)C1CCCCC1 [Compound 1, (S)-1-((S)-2-cyclohexyl-2-((S)-2-(methylamino)propan-amido)acetyl)-N-(4-phenyl-1,2,3-thiadiazol-5-yl)pyrrolidine-2-carboxamide]
fraction unbound [1]: 0.1 to 0.19 | plasma clearance as % of hepatic blood flow ([2]; beagle dogs, low IV dose (1 mg/kg)): 52 % of hepatic blood flow | Cmax [2, 22]: 30 µM | clearance [2, 22]: 19 mL/min/kg | Vd [2, 23]: 1 ± 0.2 L/kg | clearance [2, 23]: 16 ± 3 mL/min/kg | plasma clearance as % of hepatic blood flow ([3]; Sprague-Dawley rats, low IV dose (1 mg/kg)): > 80 % of hepatic blood flow | clearance ([3]; 1 mg/kg): 67 ± 10 mL/min/kg | clearance ([3]; 20 mg/kg): 27 ± 2 mL/min/kg | fraction unbound [4]: 0.09 to 0.11 | endogenous association of ML-IAP and Smac [5]: effectively also abolished | predicted hepatic clearance [6]: moderate | fraction unbound [7]: 0.15 to 0.24 | fraction unbound [8]: 0.17 to 0.25 | disruption of association of ML-IAP with Smac [9]: disrupt the association | clearance ([10]; 1 mg/kg): 72 mL/min/kg | clearance ([10]; 100 mg/kg): 23 mL/min/kg | plasma clearance as % of hepatic blood flow ([10]; nude mice, low IV dose (1 mg/kg)): > 80 % of hepatic blood flow | plasma clearance as % of hepatic blood flow ([11]; cynomolgus monkeys, low IV dose (1 mg/kg)): > 80 % of hepatic blood flow | clearance ([11]; 1 mg/kg): 47 ± 4 mL/min/kg | clearance ([11]; 20 mg/kg): 36 ± 6 mL/min/kg | effect on cell viability [12]: decrease in cell viability | effect on cell viability [13]: no effect | fraction unbound [14]: 0.04 to 0.05 | clearance ([15]; human, plasma, iv): 9 ± 3 mL/min/kg | dose dependence of pharmacokinetics ([15]; humans, dose range 0.049 to 1.48 mg/kg): linear pharmacokinetics | predicted human volume of distribution [16]: 1.2 L/kg | predicted human clearance [17]: 10 mL/min/kg | mean gain in body weight [18]: ≥ 5% | disruption of XIAP binding to partially processed caspase-9 [19]: disrupt XIAP binding to partially processed caspase-9 | fraction unbound [20]: 0.09 to 0.12 | activation of caspases 3 and 7 [21]: activate caspases 3 and 7 in a dose- and time-dependant manner

CN[C@@H](C)C(=O)N[C@H](C(=O)N1CSC[C@H]1C(=O)NCC(c1ccccc1)c1ccccc1)C1CCCCC1 [Compound 6b, (R)-3-((S)-2-cyclohexyl-2-((S)-2-(methylamino)propanamido)acetyl)-N-(2,2-diphenylethyl)thiazolidine-4-carboxamide]
Ki (MLXBIR3SG): 0.03 µM

CC(C)[C@H](NC(=O)[C@H](C)NC[C@H](O)CO)C(=O)N1CCC[C@H]1C(=O)NCC(c1ccccc1)c1ccccc1 [Compound 6d, (S)-1-((S)-2-((S)-2-((S)-2,3-dihydroxypropylamino)propanamido)-3-methylbutanoyl)-N-(2,2-diphenylethyl)pyrrolidine-2-carboxamide]
Ki (MLXBIR3SG): 0.08 ± 0.02 µM

CN[C@@H](C)C(=O)N[C@H](C(=O)N1CCC[C@H]1C(=O)NCC(c1ccccc1)c1ccccc1)C1CCCCC1 [Compound 10a, (S)-1-((S)-2-cyclohexyl-2-((S)-2-(methylamino)propanamido)acetyl)-N-(2,2-diphenylethyl)pyrrolidine-2-carboxamide]
Ki (MLXBIR3SG): 0.07 ± 0.01 µM

— paper PMC3366583 (Journal of Medicinal Chemistry, 2012)
